Laboratory results from ChEMBL document CHEMBL4414559, “Proanthocyanidin Dimers and Trimers from Vitis vinifera Provide Diverse Structural Motifs for the Evaluation of Dentin Biomodification” (J Nat Prod, 2019).
Calls of active or inactive are those of the source. The calls are words filed in the database; no cut-off is given here.

How the values were obtained:
[1] = tested on: Dentine; assay: Induction of elasticity in human molar dentin at 3.5 mg after 1 hr by flexural assay; type: functional, tissue-based
Procedure, shortened: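 Read-out is modulus of elasticity (MPa), measured mechanically on the dentin. This avoids colorimetric, fluorescence or UV detection.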

[2] = Stability in human molar dentin at 3.5 mg after 1 hr by flexural assay; type: ADME, tissue-based, Dentine; settings: in vitro
[3] = tested on: Dentine; assay: Induction of modification in human molar dentin assessed as sum of percentage of apparent modulus elasticity and percentage of collagen remaining after […] at 3.5 mg; type: functional, tissue-based
[4] = tested on: Dentine; assay: Induction of elasticity in human molar dentin assessed as fold change at 3.5 mg after 1 hr by flexural assay relative to untreated control; type: functional
[5] = tested on: Hathewaya histolytica; assay: Inhibition of Clostridium histolyticum collagenase-induced degradation of human molar dentin assessed as reduction in at 3.5 mg after 1 hr followed by collagenase treatment and measured after 24 hrs relative to control
Procedure, shortened: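 Resistance to proteolytic biodegradation is measured gravimetrically as percent mass gain or loss of the dentin. This avoids colorimetric, fluorescence or UV detection.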

Compound	Activity [1]	Stability [2]	Activity [3]	fold change (FC) [4]	inhibition [5] [%]
Oc1cc(O)c2c(c1)O[C@H](c1ccc(O)c(O)c1)[C@H](O)[C@H]2c1c(O)cc(O)c2c1O[C@H](c1ccc(O)c(O)c1)[C@@H](O)C2 [PROCYANIDIN B1]	inactive	Stable	–	–	–
Oc1cc(O)c2c(c1)O[C@H](c1ccc(O)c(O)c1)[C@H](O)[C@H]2c1c(O)cc(O)c2c1O[C@H](c1ccc(O)c(O)c1)[C@H](O)C2 [PROCYANIDIN B2]	inactive	Stable	Active	–	–
Oc1cc(O)c2c(c1)O[C@H](c1ccc(O)c(O)c1)[C@H](O)[C@H]2c1c(O)cc(O)c2c1O[C@H](c1ccc(O)c(O)c1)[C@H](O)[C@H]2c1c(O)cc(O)c2c1O[C@@H](c1ccc(O)c(O)c1)[C@H](O)C2	–	Stable	Active	5.5	70 to 80
Oc1cc(O)c2c(c1)O[C@@H](c1ccc(O)c(O)c1)[C@H](O)[C@H]2c1c(O)cc(O)c2c1O[C@H](c1ccc(O)c(O)c1)[C@@H](O)C2	inactive	Stable	Active	–	–
Oc1cc(O)c2c(c1)O[C@@H](c1ccc(O)c(O)c1)[C@H](O)[C@H]2c1c(O)cc(O)c2c1O[C@H](c1ccc(O)c(O)c1)[C@H](O)C2	inactive	Stable	Active	–	–
Oc1cc(O)c2c(c1)O[C@H](c1ccc(O)c(O)c1)[C@H](O)[C@H]2c1c(O)cc(O)c2c1O[C@@H](c1ccc(O)c(O)c1)[C@@H](O)C2	inactive	Stable	Active	–	–
Oc1cc(O)c2c(c1)O[C@H](c1ccc(O)c(O)c1)[C@H](O)[C@H]2c1c(O)cc(O)c2c1O[C@H](c1ccc(O)c(O)c1)[C@H](O)[C@H]2c1c(O)cc(O)c2c1O[C@H](c1ccc(O)c(O)c1)[C@@H](O)C2	–	Stable	Active	5	70 to 80
Oc1cc(O)c2c(c1)O[C@H](c1ccc(O)c(O)c1)[C@H](O)[C@H]2c1c(O)cc(O)c2c1O[C@@H](c1ccc(O)c(O)c1)[C@H](O)C2	inactive	Stable	–	–	–
Oc1cc(O)c2c(c1)O[C@H](c1ccc(O)c(O)c1)[C@@H](O)[C@@H]2c1c(O)cc(O)c2c1O[C@H](c1ccc(O)c(O)c1)[C@@H](O)C2	inactive	Stable	–	–	–
